5HT1a antag: human 5-HT1a receptor antagonists, primary screen, cell-based, CHO, Ga15 NFAT-bla reporter; inhibition, % at 10 µM; CHO 5-HT1a Ga15 NFAT-bla reporter, antagonist mode; 62,000 tested, 0.68% active;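 active = inhibition above the mean of all tested compounds plus 3 SD, cut at about 43% in these data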;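 also: receptor stimulated by 5-CT agonist at 100 nM near EC80; beta-lactamase reporter measured by ratiometric fluorescence of a cleavable substrate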
Target sequence (P08908 whole entry, looked up): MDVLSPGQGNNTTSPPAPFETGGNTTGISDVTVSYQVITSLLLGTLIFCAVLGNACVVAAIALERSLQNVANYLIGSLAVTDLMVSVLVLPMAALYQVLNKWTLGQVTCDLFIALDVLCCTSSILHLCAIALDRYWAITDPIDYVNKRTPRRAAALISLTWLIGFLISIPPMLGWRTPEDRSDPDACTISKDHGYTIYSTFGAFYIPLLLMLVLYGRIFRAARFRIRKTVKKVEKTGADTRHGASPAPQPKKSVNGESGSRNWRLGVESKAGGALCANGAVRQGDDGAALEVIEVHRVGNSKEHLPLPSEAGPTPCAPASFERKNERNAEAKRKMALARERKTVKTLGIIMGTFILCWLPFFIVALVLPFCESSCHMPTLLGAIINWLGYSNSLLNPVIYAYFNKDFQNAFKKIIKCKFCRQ
HTR1A agonist: human 5-HT1a receptor agonists, primary screen, cell-based, CHO, Ga15 NFAT-bla reporter; 5-hydroxytryptamine receptor 1A (Homo sapiens), P08908; CHO 5-HT1a Ga15 NFAT-bla reporter, FRET ratio; 0% basal, 100% maximal reference agonist; activation, % at 10 µM; 65,000 tested, 0.56% active; AID 567, 2006;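 active = activation above the screen-wide mean activation plus 3 SD, cut at about 19% in these data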;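 also: 0% = DMSO wells and 100% = 5-CT at EC100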
HTR1E agonist: 5-HT1E receptor agonists, primary screen, cell-based, HTS. 5-hydroxytryptamine receptor 1E (Homo sapiens), P28566. CHO 5-HT1E Ga15 NFAT-bla reporter, FRET; 0% DMSO wells, 100% control agonist wells. activation, % at 6 µM. 65,000 tested, 0.69% active. AID 574, 2007;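 active = activation above a set limit, the screen-wide mean activation plus 3 SD, cut at about 8.5% in these data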;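 also: 100% = positive control agonist at 1 µM giving full maximal response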
5HT1E antag: 5-HT1E receptor antagonists, primary screen, cell-based, HTS; 5-hydroxytryptamine receptor 1E (Homo sapiens), P28566; CHO 5-HT1E Ga15 NFAT-bla reporter, FRET, antagonist; inhibition, % at 6 µM; 65,000 tested, 0.99% active; AID 571, 2007;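 active = inhibition above a set limit, the mean inhibition across every tested compound plus 3 SD, cut at about 29% in these data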;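 also: signal is the 460 over 535 nm emission ratio of beta-lactamase substrate; 0% = agonist plus DMSO wells and 100% = wells without agonist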
HEK293 NFkB inh: inhibitors of PMA/ionomycin-induced NF-kB reporter, primary screen, antigen receptor NF-kB inhibitor project, cell-based, HEK-293 luciferase reporter, luminescence | HEK-293 NF-kB luciferase reporter | inhibition, % at 3 µM | 62,000 tested, 0.21% active;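 active = inhibition above the mean of all tested compounds plus 3 SD, cut at about 40% in these data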;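 also: 0% = stimulated DMSO wells and 100% = 10 µM reference inhibitor 5653914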
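Material: HEK-293 cells with stable firefly luciferase reporter driven by four HIV NF-kB elements / Also added: PMA plus ionomycin mix as NF-kB-activating stimulus / Compound dosing: 3 µM once, 0.30% DMSO / Times: 1 h pretreatment, 16 h stimulation, 37 °C / Signal: luminescence / Evaluation: per-plate % inhibition versus controls / Benchmarks: DMSO and 10 µM reference inhibitor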
* = called active by the depositor; · = no result shown. Hits are enriched below; roughly 2.6% of the tested compounds scored in any of these assays.

SMILES	5HT1a antag	HTR1A agonist	HTR1E agonist	5HT1E antag	HEK293 NFkB inh
CCNc1nc(NC(C)C)nc(N(C#N)Cc2ccccc2)n1	-18	2	1	20	-1
COc1ccc(OC)c(NS(=O)(=O)c2ccc(N3CCCC3=O)cc2)c1	·	-5	0	48*	·
COc1cc2c(cc1OC)-c1cc(N3CCCCCC3)nc(=O)n1CC2	8	1	1	41*	16
COc1ccc(NC(=O)c2cc(Cl)ccc2NC(=O)c2ccco2)c(OC)c1	8	-1	1	-3	23
CC1CCN(C(=O)C2Cc3ccccc3CN2S(=O)(=O)c2ccc(F)cc2)CC1 (configuration not stated)	-3	2	0	3	29
O=C(NC1CCCCC1)C(c1cccs1)N(Cc1cccs1)C(=O)c1ccco1 (configuration not stated)	50*	0	-1	0	11
Cc1nc(N2CCN(C)CC2)[nH]c(=O)c1Cc1cccc2ccccc12	1	-6	1	10	4
O=C(O)CCCC(=O)Nc1nc(-c2ccccc2)cs1	6	-4	26*	-12	-8
O=C(CN(C(=O)c1cc2c(s1)CCC2)C1CCCC1)NCc1cccs1	39	-5	-2	6	10
CCn1c2ccccc2c2nc3cc(OC)c(OC)cc3nc21	7	5	2	45*	25
CCOC(=O)c1sc2c(c1C)C(c1cccs1)C1=C(CCCC1=O)N2 (configuration not stated)	-4	22*	6	6	1
O=C1c2oc3ccc(F)cc3c(=O)c2C(c2ccccc2)N1CC1CCCO1 (configuration not stated)	3	-3	1	-4	11
Cc1cc(C)n(-c2nc(NCCCO)c3c4c(sc3n2)CCCC4)n1	-18	10	1	11	18
Cc1ccc(O)c(C(=O)c2cnc3c(c2)CN(CCC(C)C)C(=O)N3)c1	23	0	8	10	12
Cn1c(SCc2nc3ccccc3c(=O)[nH]2)nnc1-c1ccco1	-5	0	0	-11	-1
CC1CCCC(NC(=O)c2ccc3c(=O)n(CC4CCCO4)c(=O)[nH]c3c2)C1C (configuration not stated)	-9	54*	0	-8	14
Cc1nc(SCc2nc3ccccc3[nH]2)c2oc3ccccc3c2n1	32	0	0	39*	13
CC(C)c1nc2oc3c(NCc4cccnc4)ncnc3c2c2c1CCC2	-11	1	-1	30*	16
COc1ccccc1N1CCN(C/C(C)=C/c2ccccc2)CC1	84*	-3	7	-4	11
N#Cc1c(N)nc(-c2ccccc2)nc1-c1ccccc1	23	-1	0	30*	19
CN(C)CCCn1c(NC(=O)C2CCCCC2)nc2ccccc21	·	0	54*	-7	·
COc1cc(NCCCC(C)N)c2ncccc2c1 (configuration not stated)	-9	-3	-1	2	8
CCOc1ccc(OCC)c(NC(=O)CN2CCN(c3cccc(C)c3C)CC2)c1	-11	4	28*	-7	10
COc1cccc(-c2nnc3n2N=C(C(C)(C)C)CS3)c1	76*	-1	-1	51*	50*
O=C(NC1c2ccccc2-c2ccccc21)N1CCCCC1	15	2	-1	2	43*
SMILES	5HT1a antag	HTR1A agonist	HTR1E agonist	5HT1E antag	HEK293 NFkB inh
Fc1ccccc1CSc1nnnn1-c1ccc2c(c1)OCO2	22	-2	-1	35*	-14
O=C(NCc1ccccc1)NC1(C(=O)N2CCCC2)CCCCC1	6	-1	89*	2	13
Cc1ccc(C(=O)OCc2nnc(-c3ccccc3)o2)o1	8	-2	0	0	6
CC1CCCN(c2ncnc3c2cnn3-c2ccccc2)C1 (configuration not stated)	15	-1	2	3	-5
CCOC(=O)c1ccccc1NC(=O)c1ccc(NS(C)(=O)=O)cc1	9	1	-1	34*	-5
CSc1nnc2c3ccccc3n(Cc3ccccc3)c2n1	24	0	0	14	11
COc1ccc(-c2nc(C#N)c(NCc3ccccc3Cl)o2)cc1OC	16	4	0	22	17
CCCCOC(=O)C1CCCC(C(=O)OCCCC)N1 (configuration not stated)	10	1	0	-2	3
CCCN1CCN(CCCNC(=O)Cn2nc(-c3ccccc3)ccc2=O)CC1	-3	0	0	-1	10
C=C(C)C1Cc2nc(N)nc(C)c2C1 (configuration not stated)	-3	3	0	-6	-6
Cc1nc(SCCO)c2oc3ccccc3c2n1	-2	1	2	18	15
Oc1c(CN2CCOCC2)cc(COCc2ccccc2)c2cccnc12	17	-1	1	43*	33
COc1ccc2c(c1)c1ncnc(N3CCN(Cc4ccc5c(c4)OCO5)CC3)c1n2C	-31	3	0	-6	11
Cc1ccc(N(C(C)C(=O)O)S(=O)(=O)c2c(C)n[nH]c2C)cc1 (configuration not stated)	2	-6	-1	-5	13
CCn1ncc(C2=NOC(C(=O)NCc3ccccc3)C2)c1C (configuration not stated)	10	-5	-2	37*	21
Cc1cc(NC(=O)C2CCC2)n(-c2ccccn2)n1	2	2	2	36*	6
Cc1cc(NCCN2CCOCC2)n2nc(C)c(-c3ccc(Cl)cc3)c2n1	-2	3	1	32*	14
Cc1cc(N2C3CCC2CC(O)(c2ccc(F)cc2)C3)nc(-c2ccccc2)n1 (configuration not stated)	43*	-1	-1	23	15
CN(C)CCOC(=O)CCc1ccccc1	-28	-6	0	-4	4
Cc1ccc(C2=Nc3ccccc3NC(C)(c3ccc(C)o3)C2)o1 (configuration not stated)	49*	-1	17*	21	12
O=S(=O)(NCc1ccncc1)c1ccc(Br)s1	11	0	0	9	42*
O=C(c1ccco1)N1CCN(C(=O)C2CCCN(S(=O)(=O)Cc3ccccc3)C2)CC1 (configuration not stated)	11	70*	-1	7	10
CSc1nc(N2CCOCC2)c2c3c(sc2n1)CCCC3	-14	5	1	32*	10
O=C(NCCc1c[nH]c2ccccc12)c1ccc(-n2cnnn2)cc1	4	-4	-1	10	3
CCOC(=O)C1CCCN(C/C(O)=C(\C#N)c2nc(-c3ccccc3)cs2)C1 (configuration not stated)	10	-1	0	-1	10
COc1ccc(-c2cc(C(F)(F)F)n3nc(C)cc3n2)cc1	-12	0	0	-12	-4
COCCCNC(=O)C1CCN(C(=O)Nc2ccc(Cl)cc2)CC1	5	0	0	-2	12

Screening data: PubChem, The Scripps Research Institute Molecular Screening Center
